The subject of data set [1] is Mus musculus. Nature of the data set: In vivo binding affinity to GlyT1 in ddY mouse brain striatum at 33.3 kBq, iv after 60 mins in presence of nonradioactive compound 2 mg/kg, iv administered 15 mins prior to compound administration relative to control. Set-up: dose 2 mg/kg. The class given is functional, organism-based. Particulars: tested as the 125I-labelled form.

Data set [2] has as its target T1, Sodium- and chloride-dependent glycine transporter 1 (Rattus norvegicus) (UniProt P28572).
T1 sequence (whole entry): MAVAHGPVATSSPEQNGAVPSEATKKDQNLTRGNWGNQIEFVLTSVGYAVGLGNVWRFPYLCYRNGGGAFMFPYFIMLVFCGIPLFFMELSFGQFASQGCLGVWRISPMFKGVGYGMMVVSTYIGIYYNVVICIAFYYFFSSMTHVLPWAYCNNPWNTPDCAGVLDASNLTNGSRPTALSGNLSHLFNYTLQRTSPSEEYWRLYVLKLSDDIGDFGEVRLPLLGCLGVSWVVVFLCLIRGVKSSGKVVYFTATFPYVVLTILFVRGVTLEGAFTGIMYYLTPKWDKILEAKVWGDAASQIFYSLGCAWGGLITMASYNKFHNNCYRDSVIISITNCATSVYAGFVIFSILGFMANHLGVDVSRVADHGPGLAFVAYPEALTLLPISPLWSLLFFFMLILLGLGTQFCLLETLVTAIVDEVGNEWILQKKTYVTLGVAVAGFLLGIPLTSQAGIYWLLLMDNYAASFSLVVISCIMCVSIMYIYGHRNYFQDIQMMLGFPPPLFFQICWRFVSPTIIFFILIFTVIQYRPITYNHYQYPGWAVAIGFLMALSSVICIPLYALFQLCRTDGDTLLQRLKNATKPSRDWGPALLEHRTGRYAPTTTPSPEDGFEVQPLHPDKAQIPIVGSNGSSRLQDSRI
Description: Binding affinity to GlyT1 in rat brain striatum at 0.03 to 0.04 nM preincubated for 20 mins in binding buffer before compound addition measured after 30 mins by autoradiography in presence of 0.01 mM NMDA receptor glycine site antagonist L-701,324 relative to control. The class given is tissue-based. Particulars: tested as the 125I-labelled form.

Data set [3] addresses T1, Sodium- and chloride-dependent glycine transporter 1 (Rattus norvegicus). Nature of the data set: Binding affinity to GlyT1 in rat brain thalamus at 0.03 to 0.04 nM preincubated for 20 mins in binding buffer before compound addition measured after 30 mins by autoradiography in presence of 0.01 mM NMDA receptor glycine site antagonist L-701,324 relative to control. The class given is tissue-based. The following applies: tested as the 125I-labelled form.

The test system of data set [4] is Mus musculus. Description: In vivo binding affinity to GlyT1 in ddY mouse brain medullary region at 33.3 kBq, iv after 30 mins in presence of SSR504734 2 mg/kg, iv administered 15 mins prior to compound administration relative to control. The class given is functional, organism-based. Particulars: Medulla of organ, tested as the 125I-labelled form. Details: dose 2 mg/kg.

Data set [5] has as its target T1, Sodium- and chloride-dependent glycine transporter 1 (Rattus norvegicus). Nature of the data set: Binding affinity to GlyT1 in rat brain corpus callosum at 0.03 to 0.04 nM preincubated for 20 mins in binding buffer before compound addition measured after 30 mins by autoradiography in presence of 0.01 mM NMDA receptor glycine site antagonist L-701,324 relative to control. Particulars: tested as the 125I-labelled form. Format: tissue-based. An outline of the steps:
(§1)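 Rat brain sagittal sections (20 µm) preincubated 20 min at 25 °C in Tris-HCl buffer pH 7.5 (NaCl, KCl, MgCl2, CaCl2), then 30 min at 25 °C with [125I] tracer (100 kBq, 0.03–0.04 nM) plus competitor (10 µM; glycine 1 or 10 mM). Cold washes, imaging plate 3 days, ROI PSL minus background per mm². % control from ≥triplicate slices, three rats.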

Data set [6] shares this target. Nature of the data set: Binding affinity to GlyT1 in rat brain hippocampus at 0.03 to 0.04 nM preincubated for 20 mins in binding buffer before compound addition measured after 30 mins by autoradiography in presence of 1 mM GlyT1 substrate glycine relative to control. Format: tissue-based. Particulars: tested as the 125I-labelled form. Put shortly:
as §1

For data set [7] the target is unchanged. Nature of the data set: Binding affinity to GlyT1 in rat brain cerebellum at 0.03 to 0.04 nM preincubated for 20 mins in binding buffer before compound addition measured after 30 mins by autoradiography in presence of 1 mM GlyT1 substrate glycine relative to control. Format: tissue-based. The following applies: tested as the 125I-labelled form. Put shortly:
as §1

For data set [8] the target is unchanged. Description: Binding affinity to GlyT1 in rat brain cerebral cortex at 0.03 to 0.04 nM preincubated for 20 mins in binding buffer before compound addition measured after 30 mins by autoradiography in presence of 0.01 mM GlyT1 inhibitor HPCP relative to control. The class given is tissue-based. Particulars: tested as the 125I-labelled form. Put shortly: as §1

Data set [9] shares this target. Description: Binding affinity to GlyT1 in rat brain cerebral cortex at 0.03 to 0.04 nM preincubated for 20 mins in binding buffer before compound addition measured after 30 mins by autoradiography in presence of 0.01 mM NMDA receptor glycine site antagonist L-701,324 relative to control. Format: tissue-based. The following applies: tested as the 125I-labelled form. Put shortly:
as §1

Another data set has as its system Kidney. Description: Drug uptake in ddY mouse kidney at 11.1 kBq, iv after 5 min by gamma counting. The following applies: in vivo. Format: ADME, organism-based. Put shortly:
(§2)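 Male ddY mice (6 weeks, 30–35 g) were given about 11.1 kBq of [125I]tracer in 0.1 mL i.v. via the tail vein. At each time point the animals were killed and organs dissected, weighed and gamma-counted. Uptake is expressed as % injected dose per gram of tissue, mean ± SD, n = 5–6.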

The test system of data set [10] is Lung. Description: Drug uptake in ddY mouse lung at 11.1 kBq, iv after 15 min by gamma counting. The class given is ADME, organism-based. The following applies: in vivo. An outline of the steps: as §2
For data set [11], the system named is Lung. Nature of the data set: Drug uptake in ddY mouse lung at 11.1 kBq, iv after 60 min by gamma counting. The class given is ADME, organism-based. Particulars: in vivo, 1 h. Put shortly:
as §2

Data set [12] deals with Mus musculus. Nature of the data set: In vivo binding affinity to GlyT1 in ddY mouse brain medullary region at 33.3 kBq, iv after 60 mins in presence of nonradioactive compound 2 mg/kg, iv administered 15 mins prior to compound administration relative to control. Format: functional, Medulla of organ.
In data set [13] the test system is Nucleic Acid. Nature of the data set: Ratio of drug level in brain to blood in ddY mouse at 11.1 kBq, iv after 5 min by gamma counting. The class given is ADME, organism-based.
Data set [14] deals with Nucleic Acid. Nature of the data set: Ratio of drug level in brain to blood in ddY mouse at 11.1 kBq, iv after 30 min by gamma counting. The class given is ADME, organism-based. The following applies: 0.5 h.
Data set [15] relates to Nucleic Acid. Description: Ratio of drug level in brain to blood in ddY mouse at 11.1 kBq, iv after 180 min by gamma counting. Format: ADME, organism-based. Particulars: 3 h.
The test system of another data set is Stomach. Description: Drug uptake in ddY mouse stomach at 11.1 kBq, iv after 15 min by gamma counting. Format: ADME, organism-based. Particulars: in vivo. Put shortly: as §2
The subject of the next data set is Pancreas. Description: Drug uptake in ddY mouse pancreas at 11.1 kBq, iv after 0.5 min by gamma counting. Format: ADME, organism-based. The following applies: in vivo. Put shortly:
as §2

A further data set relates to Heart. Description: Drug uptake in ddY mouse heart at 11.1 kBq, iv after 15 min by gamma counting. Format: ADME, organism-based. The following applies: in vivo. Put shortly: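 Male ddY mice (6 weeks, 30–35 g) received about 11.1 kBq [125I]tracer in 0.1 mL i.v. via tail vein. Killed at set times, organs dissected and weighed, radioactivity gamma counted. Reported as % injected dose/g tissue, mean ± SD, n = 5–6.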

The subject of data set [16] is Mus musculus. Description: In vivo binding affinity to GlyT1 in ddY mouse brain midbrain at 33.3 kBq, iv after 30 mins in presence of nonradioactive compound 2 mg/kg, iv administered 15 mins prior to compound administration relative to control. The class given is functional.

This passage reports Activity, Drug uptake and Ratio results from ChEMBL document CHEMBL1938298, “Synthesis and characterization of [¹²⁵I]2-iodo N-[(S)-{(S)-1-methylpiperidin-2-yl}(phenyl)methyl]3-trifluoromethyl-benzamide as novel imaging probe for glycine transporter 1” (Bioorg Med Chem, 2011).

Activity calls are given as the source filed them. No cut-off for these calls is given here.

Regarding `CN1CCCC[C@H]1[C@@H](NC(=O)c1cccc(C(F)(F)F)c1I)c1ccccc1`, the result in the data set with Mus musculus [1] was Active. Besides, the Activity in data set [2] is 96.8%; in data set [3], 87.1%; in data set [5], 92.5%; in data set [6] it was 108%; in data set [7] it was 97.4%; in [8], 31%. Also, in data set [9], the Activity is 92.5%. For the same molecule, the result in the data set on Mus musculus [4] was inactive.

With `CN1CCCC[C@H]1[C@@H](NC(=O)c1cccc(C(F)(F)F)c1[125I])c1ccccc1`, the Drug uptake worked out at 10.71 % ID/g with Kidney; 15.24 % ID/g with Lung [10]; 12.09 % ID/g in the data set on Lung [11]; 5.22 % ID/g with Stomach; 1.18 % ID/g in the data set on Pancreas; 3.38 % ID/g with Heart. Moreover, the Activity in the data set with Mus musculus [12] worked out at 52%; in the data set on Mus musculus [16] it was 48%. Besides, the Ratio in the data set on Nucleic Acid [13] turned out to be 1.57; in the data set on Nucleic Acid [14], 2.46; with Nucleic Acid [15], 0.85.
